Assays:
[1] = cited from earlier work
[2] = tested on: FGF2 binding to cell surface heparan sulfate (wild-type CHO cells); test: Inhibition of FGF2 binding to cell surface HS on wild-type CHO cells; details: for IC50: read-out: IC50 against FGF2 binding, biotinylated FGF2 2.5 nM, on ice, mean ± SD of n = 3–4; for inhibition of FGF2 binding (in words): up to 100 μM
Method in brief: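 Wild-type CHO cells grown to confluence in F12/10% FBS, lifted enzyme-free and washed in PBS. Pre-incubated with test compound in PBS/0.1% BSA for 10 min on ice. Biotinylated FGF2 (2.5 nM) added for 30 min on ice. After washing, detected with streptavidin-PE-Cy5 or streptavidin-Cy5 by flow cytometry as geometric mean fluorescence. Expressed as % of binding without compound and plotted against concentration.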

[3] = tested on: soluble RAGE (sRAGE) binding to cell surface HS; test: Inhibition of sRAGE binding to cell surface HS on CHO cells; details: for sRAGE binding inhibition at 10 μM (in words): 10 μM compound, cell surface HS
Method in brief: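 CHO cells lifted enzyme-free and washed in PBS. Test compound at 10 μM pre-incubated in PBS/0.1% BSA for 10 min on ice. Biotinylated sRAGE (2 μg mL−1) added for 1 h on ice. After washing, bound protein detected with streptavidin-PE-Cy5 or streptavidin-Cy5 by flow cytometry as geometric mean fluorescence. Reported relative to no-compound binding, means ± SD.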

[4] = In vivo neutralization of fondaparinux in mice; details: fondaparinux 0.5 mg kg^–1 s.c., 16 mg kg^–1 i.v.
Method in brief: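 Wild-type mice (8 weeks, ~20–30 g), n = 3 per group. Baseline tail bleed 30 min before dosing. Fondaparinux 0.5 mg kg−1 in PBS given s.c. After 10 min, tail-vein i.v. dosing of test compound (16 mg kg−1, DMSO–water), DMSO–H2O vehicle or protamine (16 mg kg−1, PBS). Blood drawn 5 min later into 3.2% citrate. Plasma anti-FXa colorimetric assay (405 nm) read against a calibration curve. Means ± SD.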

| Molecule | IC50 [2] | sRAGE binding inhibition at 10 μM (in words) [3] | also measured |
| --- | --- | --- | --- |
| Nc1ccnc2ccccc12 [4-aminoquinoline] |  |  | pKa of the protonated form [1]: ~8.5 |
| CC(=O)Nc1ccc2nc(C)cc(N)c2c1 [Acetyl-hemisurfen (3), 6-acetamido-4-aminoquinaldine] | > 100 µM | no inhibitory activity | inhibition of FGF2 binding (in words) [2]: did not inhibit; IC50 ([3]; read-out: IC50 inhibition of sRAGE binding to HS, CHO cells, biotinylated sRAGE 2 μg mL^–1): > 100 µM |
| COc1cc(C)nc2ccc(NC(=O)Nc3ccc4nc(C)cc(OC)c4c3)cc12 [Methoxy surfen (5), 1,3-bis(4-methoxy-2-methyl-quinolin-6-yl)urea] | > 100 µM |  |  |
| Cc1ccc2cc(NC(=O)Nc3ccc4nc(C)ccc4c3)ccc2n1 [Deaminated surfen (6), 1,3-Bis(2-methylquinolin-6-yl)urea] | > 100 µM | no inhibitory activity |  |
| Cc1cc(N)c2cc(NC(=S)Nc3ccc4nc(C)cc(N)c4c3)ccc2n1 [Thio surfen (4), N,N′-bis-(4-amino-2-methyl-6-quinolyl)-thiourea] | 8 ± 0.2 µM |  |  |
| Cc1cc(N)c2cc(NC(N)=O)ccc2n1 [Hemisurfen (2), 4-Amino-2-methyl-6-quinolyl-urea] | > 100 µM | no inhibitory activity | inhibition of FGF2 binding (in words) [2]: did not inhibit |
| protamine |  |  | neutralizing fondaparinux in vivo (in words) [4]: ineffective |

— article PMC5267326 (Chemical Science, 2015)
